An excerpt weighted towards active compounds, which were near 5.8% of everything screened.
IDH1 mut inh = inhibitors of human IDH1 R132H; IDH1 R132H reductase, diaphorase/resazurin fluorescence, 60 min; inhibition, % at 10 µM; 70,000 compounds, 0.18% hits; AID 624101; in the data active = inhibition above about 34%; inconclusive = no clear call, values can overlap the other calls; inactive = below about 11%
T cruzi growth-1 = T. cruzi proliferation inhibition; T. cruzi beta-gal in NIH3T3, GalScreen luminescence, 90 h; inhibition, % at 8.34 µM; 77,000 compounds, 5.9% hits; AID 624255;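 active = mean inhibition above about 93%, with at least 55% of replicates each passing it, limit read from the data, passing the limit was not always enough; inconclusive = only one of those two conditions holds; inactive = neither condition holds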
KDM4C inh = KDM4C (human) demethylase inhibition; Q9H3R0; inhibition, % at 12.5 µM; GST-KDM4C 2-372, H3K9me3 peptide, LANCE TR-FRET; 96,000 compounds, 0.15% hits;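 active = mean replicate inhibition above about 25%, with at least 55% of replicates also reaching it, limit read from the data, passing the limit was not always enough; inconclusive = only one of those two conditions met; inactive = neither condition met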
Target sequence (Q9H3R0 2-372 limits assumed): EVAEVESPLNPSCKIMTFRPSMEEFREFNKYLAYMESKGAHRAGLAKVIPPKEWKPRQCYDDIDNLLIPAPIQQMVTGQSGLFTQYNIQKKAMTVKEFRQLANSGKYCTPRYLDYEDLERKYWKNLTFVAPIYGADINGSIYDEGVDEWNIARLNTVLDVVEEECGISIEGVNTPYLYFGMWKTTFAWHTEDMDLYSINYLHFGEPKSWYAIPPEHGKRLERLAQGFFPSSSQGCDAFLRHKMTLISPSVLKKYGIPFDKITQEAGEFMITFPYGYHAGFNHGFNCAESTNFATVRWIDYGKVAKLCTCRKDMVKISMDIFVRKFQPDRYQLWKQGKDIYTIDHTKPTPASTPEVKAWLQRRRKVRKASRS
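Material: N-terminal GST-fused human GASC-1 (KDM4C) fragment, residues 2-372. Input: 10 nM enzyme. Incubation: enzyme reaction 30 min, then detection 60 min, both room temperature. Doses: one test concentration per compound. Read-out basis: inhibition from TR-FRET ratio decrease. Detection: LANCE TR-FRET, excitation 340 nm, emissions 618 and 671 nm.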
Pf Dd2 inh = P. falciparum Dd2 growth inhibition. 94,000 compounds, 2.3% hits. AID 1159554. activity change, % at 10 µM. SYBR Green, 72 h; active compounds read low; in the data active = activity change below about -80%; inconclusive = no clear call, values can overlap the other calls
T cruzi growth-2 = blocks T. cruzi growth in NIH3T3 host cells; shares compounds with T cruzi growth-1; T. cruzi beta-gal in NIH3T3, GalScreen luminescence, 90 h; inhibition, % at 8.35 µM; 5,600 compounds, 72% hits; AID 651739;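 active = mean replicate inhibition above about 95% and at least 55% of replicates individually reaching it, limit read from the data; inconclusive = only one of the two criteria is met; inactive = neither criterion is met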
T cruzi growth-3 = Trypanosoma cruzi proliferation inhibition | shares compounds with T cruzi growth-1 | T. cruzi beta-gal in NIH3T3, GalScreen luminescence, 90 h | inhibition, % at 2.09 µM | 5,600 compounds, 21% hits | AID 651740;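 active = mean inhibition above about 95%, with at least 55% of replicates also reaching it, limit read from the data; inconclusive = meets just one of the two conditions; inactive = meets neither condition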
NIH3T3 tox = kills mouse NIH/3T3 fibroblasts; shares compounds with T cruzi growth-1; NIH/3T3 viability, CellTiter-Glo ATP luminescence, 90 h; cytotoxicity (signal decrease), % at 8.35 µM; 5,600 compounds, 14% hits; AID 651742;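 active = mean signal decrease across replicates above about 35% based on untreated-well scatter, with enough replicates individually passing, limit read from the data; inconclusive = no rule stated though some were filed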
NIH3T3 tox 2 = NIH/3T3 (mouse) viability loss. shares compounds with T cruzi growth-1. NIH/3T3 viability, CellTiter-Glo ATP luminescence, 90 h. inhibition, % at 24.9 µM. 5,600 compounds, 56% hits. AID 651744;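 active = mean loss of cell viability signal at or above a set limit, and enough replicates individually reaching it; inconclusive = meets only the mean limit or only the replicate share; inactive = meets neither condition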
Large screens that a line does not name were inactive (follow-up assays come after a bar, where shown).

N#Cc1cccc(-c2ccc([C@H]3[C@H](CO)N4CCCCN(C(=O)Cc5ccncc5)C[C@@H]34)cc2)c1	T cruzi growth-1 118 (no result: IDH1 mut inh) | T cruzi growth-2 100 | T cruzi growth-3 inactive | NIH3T3 tox inactive | NIH3T3 tox 2 52
O=C(Cn1cc(C(=O)c2ccccc2)c2ccccc21)NCC1CCCO1 (centres undefined)	none (no result: T cruzi growth-1, KDM4C inh, Pf Dd2 inh)
N#Cc1cccc(-c2ccc([C@@H]3[C@H]4CN(C(=O)Cc5ccncc5)CCCCN4[C@H]3CO)cc2)c1	T cruzi growth-1 108 (no result: IDH1 mut inh) | T cruzi growth-2 inactive | T cruzi growth-3 inactive | NIH3T3 tox inactive | NIH3T3 tox 2 inactive
N#Cc1cccc(-c2ccc([C@H]3[C@@H](CO)N4CCCCN(C(=O)Cc5ccncc5)C[C@@H]34)cc2)c1	T cruzi growth-1 102 (no result: IDH1 mut inh) | T cruzi growth-2 inactive | T cruzi growth-3 inactive | NIH3T3 tox inactive | NIH3T3 tox 2 inactive
CN(C)CC#Cc1ccc([C@@H]2[C@@H](CO)N3CCCCN(C(=O)Cc4ccccn4)C[C@H]23)cc1	T cruzi growth-1 114 (no result: IDH1 mut inh) | T cruzi growth-2 inactive | T cruzi growth-3 inactive | NIH3T3 tox inactive | NIH3T3 tox 2 inactive
CN(C)CC#Cc1ccc([C@H]2[C@@H](CO)N3CCCCN(C(=O)Cc4ccccn4)C[C@H]23)cc1	none (no result: IDH1 mut inh)
N#Cc1cccc(-c2ccc([C@@H]3[C@@H](CO)N4CCCCN(C(=O)Cc5ccncc5)C[C@@H]34)cc2)c1	none (no result: IDH1 mut inh)
CCN1CC2(COC)CCC(O)C34C5CC6C(OC)CC(O)(C5C6O)C(C(OC)C23)C14 (centres undefined)	none (no result: T cruzi growth-1, KDM4C inh, Pf Dd2 inh)
COC1CC(O[C@H]2CC[C@@]3(C)C(CCC4C3CC[C@]3(C)C(C5=CC(=O)OC5)CCC43O)C2)OC(C)C1OC1OC(COC2OC(CO)C(O)C(O)C2O)C(O)C(O)C1O (some centres undefined)	none (no result: T cruzi growth-1, KDM4C inh, Pf Dd2 inh)
CC[C@H]1CN2CCc3cc(OC)c(OC)cc3[C@@H]2C[C@@H]1C[C@H]1NCCc2cc(O)c(OC)cc21	none (no result: T cruzi growth-1, KDM4C inh, Pf Dd2 inh)
O=C(Cc1ccncc1)N1CCCCN2[C@@H](CO)[C@@H](c3ccc(C#Cc4ccccc4F)cc3)[C@@H]2C1	none (no result: IDH1 mut inh)
CN(C)CC#Cc1ccc([C@@H]2[C@H](CO)N3CCCCN(C(=O)Cc4ccccn4)C[C@@H]23)cc1	T cruzi growth-1 114 (no result: IDH1 mut inh) | T cruzi growth-2 inactive | T cruzi growth-3 inactive | NIH3T3 tox inactive | NIH3T3 tox 2 inactive
O=C(Cc1ccccn1)N1CCCCN2[C@H](CO)[C@H](c3ccc(-c4ccccc4)cc3)[C@@H]2C1	T cruzi growth-1 inconclusive (no result: IDH1 mut inh) | T cruzi growth-2 103 | T cruzi growth-3 inactive | NIH3T3 tox inactive | NIH3T3 tox 2 inactive
